Data published in PubChem BioAssay.
Results filed as inconclusive are left out.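 The calls were made as follows, unless noted: active = viability increase at or above a cutoff of the median across tested compounds plus 3 SD (cut at about 8.5% in these data, passing the limit was not always enough); inconclusive = some gains above the cutoff, reason not given; inactive = the rest.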

Legend:
[1] = OD615 S. cerevisiae growth inhibition, permissive medium, pilot counter-assay, permissive growth control for S. cerevisiae lifespan shortening project (AID 705;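 active = growth inhibition above 25% in both replicates, a cutoff set 3 SD above the mean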); settings: OD615, 24 h, at 10 µM, hits give high values
Outline: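 System: engineered DeaD yeast; Medium: permissive raffinose/galactose medium; Compound dosing: 10 µM single dose, 0.25% DMSO; Incubation: 4 h cell pre-growth, 24 h exposure at 30 °C; Technique: OD at 615 nm; Evaluation: growth inhibition from lowered OD615 after 24 h.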

[2] = Restrictive medium S. cerevisiae growth inhibition, OD615, pilot screen of yeast lifespan reduction project, restrictive growth control (AID 706;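 active = growth inhibition above a set limit, 3 SD over mean compound inhibition, in both replicates, cut at about 43% in these data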;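 also: modified DeaD lifespan yeast strain shifted to restrictive glucose medium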); settings: OD615, 48 h, at 10 µM, hits give high values
Outline: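 Material: modified S. cerevisiae; buffer or medium: CSMM-D glucose medium; doses: one concentration, 10 µM final, 0.25% DMSO; incubation: 48 h compound exposure at 30 °C; detection: optical density at 615 nm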

[3] = viability gain of MRP-1-high H69AR cells under doxorubicin, pilot screen, MRP-1 activator project, CellTiter-Glo, duplicate (AID 807); settings: H69AR viability with doxorubicin, CellTiter-Glo luminescence; at 10 µM; hits give high values;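 also: compound pretreatment 18-22 h then 72 h combined with doxorubicin; 0% = doxorubicin alone and 100% = vehicle without doxorubicin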
[4] = growth suppression of beta-catenin knockout HCT116, pilot screen, human colon tumor cells (AID 823;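 active = cell viability at or below a set limit in both duplicate runs, the limit being the all-compound median minus 4 SD, cut at about 23% in these data, passing the limit was not always enough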;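 also: 0% = wells killed by 20 µM Hyamine and 100% = untreated DMSO cell wells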); settings: CellTiter-Glo, 60 h, at 10 µM, hits give low values
[5] = growth suppression of PTEN-deleted HCT116, pilot screen, cell-based, HCT116 clonal line, CellTiter-Glo (AID 824;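 active = viability at or below 27.92% in each of two runs, the all-compound median minus 4 SD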;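 also: 0% = 20 µM Hyamine control and 100% = vehicle cell control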); settings: 60 h, at 10 µM, hits give low values
[6] = inhibitors of the yeast RAM network, pilot screen, dse1pr::URA3 reporter, 5-FOA selection (AID 869;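 active = inhibition over a set limit, the all-compound mean plus 3 SD, in both replicate runs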;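 also: 0% = DMSO wells with no growth and 100% = 10 µM 1-NA-PP1 with full growth; RAM network block rescues cells from 5-FOA so hits raise OD615 growth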); settings: S. cerevisiae dse1pr::URA3 5-FOA growth, OD615, 2 d; at 10 µM; hits give high values; strain carries analog-sensitive mutant Cbk1 kinase
[7] = RAM signaling pathway blockade in yeast – S. cerevisiae, Pdr1DBD-CYC8 efflux-inhibited sensitized strain, primary screen (AID 1298;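 active = RAM network inhibition above 8.4% in each of two replicates, 3 SD over the compound average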;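 also: 0% = DMSO untreated cells without growth and 100% = 10 µM 1-NA-PP1 full growth; higher means more yeast growth rescued from 5-FOA killing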); settings: S. cerevisiae cbk1-as DSE1-URA3 strain, 5-FOA growth OD615, 2 d; at 50 µM; hits give high values

COc1cc(C(=O)Oc2ccccc2N)cc(OC)c1OC
inactive: growth inhibition [1] -19.6% | growth inhibition [2] 11.3% | viability increase [3] -2.84% | viability [4] 102% | viability [5] 96% | inhibition [6] -0.31% | RAM network inhibition [7] 1.19%

COc1ccc(-n2c(Cc3cccn3C)nnc2SCC(=O)Nc2ccc(C(C)=O)cc2)cc1
inactive: growth inhibition [1] 3.63% | growth inhibition [2] 17.8% | viability increase [3] -3.67% | viability [4] 99.4% | viability [5] 90.8% | inhibition [6] 1.6% | RAM network inhibition [7] 3.56%

O=C(COC(=O)C1(c2ccccc2F)CCCC1)N1CCN(C(=O)c2ccco2)CC1
inactive: growth inhibition [1] -13.4% | growth inhibition [2] -13.8% | viability increase [3] -2.48% | viability [4] 87.3% | viability [5] 95.4% | inhibition [6] 0.995% | RAM network inhibition [7] 1.19%

COc1cc2[nH]c(=O)n(CCC(=O)NCc3cccnc3)c(=O)c2cc1OC
inactive: growth inhibition [1] -19.1% | growth inhibition [2] -23.9% | viability increase [3] -1.46% | viability [4] 98.7% | viability [5] 95.8% | inhibition [6] 2.92% | RAM network inhibition [7] 2.26%

CCOc1cccc(NC(=O)c2ccc(S(=O)(=O)N3CCCC3)cc2)c1
inactive: growth inhibition [1] 0.65% | growth inhibition [2] -11.1% | viability increase [3] -2.68% | viability [4] 87.5% | viability [5] 82.1% | inhibition [6] 0.965% | RAM network inhibition [7] -0.21%

CCC/C(=C1/C(=O)CC(C)(C)C(C(=O)OC)C1=O)N1CCCC1 (configuration not stated)
inactive: growth inhibition [1] -4.46% | growth inhibition [2] 5.2% | viability increase [3] -1.41% | viability [4] 95.1% | viability [5] 97.5% | inhibition [6] 1.51% | RAM network inhibition [7] -2.05%

Cn1c(NC(=O)CC2CCCCC2)cc(=O)n(C)c1=O
inactive: growth inhibition [1] -14% | growth inhibition [2] -21.6% | viability increase [3] -0.04% | viability [4] 93.3% | viability [5] 87% | inhibition [6] 0.43% | RAM network inhibition [7] -0.37%

Cc1ccc(N(CC(O)CN2CCCC2)S(=O)(=O)c2ccccc2)cc1 (configuration not stated)
inactive: growth inhibition [1] -1.29% | growth inhibition [2] -3.1% | viability increase [3] -2.89% | viability [4] 94.2% | viability [5] 91.2% | inhibition [6] -0.105% | RAM network inhibition [7] 5.78%

CCCS(=O)(=O)NCCc1cc2ccc(OC)cc2[nH]c1=O
inactive: growth inhibition [1] -13.2% | growth inhibition [2] -5.31% | viability increase [3] -2.79% | viability [4] 97.4% | viability [5] 90.1% | inhibition [6] 2.56% | RAM network inhibition [7] 2.19%

Cc1nc2sc(C(c3ccccc3)N3CCN(C)CC3)c(O)n2n1 (configuration not stated)
inactive: growth inhibition [1] -3.65% | growth inhibition [2] 8.75% | viability increase [3] 0.48% | viability [4] 100% | viability [5] 103% | inhibition [6] 2.15% | RAM network inhibition [7] 2.45%

CCOC(=O)Cn1c(C(C)=O)nc2ccccc21
inactive: growth inhibition [1] -18.1% | growth inhibition [2] -25.1% | viability increase [3] 0.94% | viability [4] 102% | viability [5] 94.8% | inhibition [6] 0.28% | RAM network inhibition [7] 0.32%

COc1ccc2nc(N3CCCC(C(=O)NCCCN4CCN(C)CC4)C3)sc2c1 (configuration not stated)
inactive: growth inhibition [1] -5.12% | growth inhibition [2] -11.4% | viability increase [3] -2.35% | viability [4] 96.9% | viability [5] 89.5% | inhibition [6] 1.98% | RAM network inhibition [7] 8.59%

COc1ccc(OC)c(NC2c3ccccc3C(=O)N2Cc2ccc3c(c2)OCO3)c1 (configuration not stated)
inactive: growth inhibition [1] -0.33% | growth inhibition [2] -3.93% | viability increase [3] -0.47% | viability [4] 98% | viability [5] 90% | inhibition [6] 0.2% | RAM network inhibition [7] 5.4%

COC(=O)c1c(S(N)(=O)=O)c2ccccc2n1C
inactive: growth inhibition [1] -2.33% | growth inhibition [2] 2.71% | viability increase [3] -1.28% | viability [4] 100% | viability [5] 102% | inhibition [6] 1.06% | RAM network inhibition [7] 4.32%

COc1ccc2nc(NC(=O)c3ccc4ncsc4c3)sc2c1
inactive: growth inhibition [1] 0.465% | growth inhibition [2] 13% | viability increase [3] -3.84% | viability [4] 81.3% | viability [5] 82.5% | inhibition [6] 3.54% | RAM network inhibition [7] 8.79%

COc1ccc(-c2nc(C(N)=O)c3[nH]c(=O)n(-c4cccc(C)c4)c3n2)c(OC)c1
inactive: growth inhibition [1] -10.8% | growth inhibition [2] -14.3% | viability increase [3] -5.41% | viability [4] 81.6% | viability [5] 74.3% | inhibition [6] 3.42% | RAM network inhibition [7] 5.6%

COc1ccccc1NC(=O)CSc1nnc(Cn2c(=O)sc3ccccc32)n1C
inactive: growth inhibition [1] -3.61% | growth inhibition [2] 5.22% | viability increase [3] -4.11% | viability [4] 100% | viability [5] 87.9% | inhibition [6] 2.21% | RAM network inhibition [7] 4.37%

COc1ccc(-n2c(SCC(=O)Nc3ccccc3)nc3c(c2=O)SCC3)cc1
inactive: growth inhibition [1] -1.34% | growth inhibition [2] 0.23% | viability increase [3] 3.8% | viability [4] 101% | viability [5] 96% | inhibition [6] 0.755% | RAM network inhibition [7] 9.27%

COc1ccc(C2C(C(=O)NCc3ccccn3)c3ccccc3C(=O)N2C)cc1OC (configuration not stated)
inactive: growth inhibition [1] -4.72% | growth inhibition [2] -0.835% | viability increase [3] -0.8% | viability [4] 101% | viability [5] 101% | inhibition [6] 1.01% | RAM network inhibition [7] 0.74%

CC1CCCC(NC(=O)CN(C)S(=O)(=O)c2cccc3cccnc23)C1C (configuration not stated)
inactive: growth inhibition [1] -10.9% | growth inhibition [2] -18.7% | viability increase [3] -3.62% | viability [4] 98.7% | viability [5] 88.4% | inhibition [6] 0.34% | RAM network inhibition [7] 3.61%

COc1cc(C(=O)NCC(c2cccnc2)N2CCN(c3ccccc3)CC2)cc(OC)c1OC (configuration not stated)
inactive: growth inhibition [1] -6.31% | growth inhibition [2] -10.5% | viability increase [3] -4.26% | viability [4] 98.4% | viability [5] 92.5% | inhibition [6] 2.09% | RAM network inhibition [7] 2.64%

CCOC(=O)Cn1c(=O)oc2cc(S(=O)(=O)Nc3cc(Cl)ccc3OC)ccc21
inactive: growth inhibition [1] -2.69% | growth inhibition [2] -4.88% | viability increase [3] -2.35% | viability [4] 91.9% | viability [5] 89% | inhibition [6] 0.525% | RAM network inhibition [7] 4.96%

Cc1csc2nc(CNC(=O)CCC(=O)O)cn12
inactive: growth inhibition [1] -8.41% | growth inhibition [2] -2.59% | viability increase [3] -0.98% | viability [4] 101% | viability [5] 99.5% | inhibition [6] 1.4% | RAM network inhibition [7] 2.71%

Cc1cccc(-n2ncc3c(N4CCOCC4)ncnc32)c1
inactive: growth inhibition [1] 6.08% | growth inhibition [2] 17.2% | viability increase [3] -0.68% | viability [4] 101% | viability [5] 90.5% | inhibition [6] 1.59% | RAM network inhibition [7] 0.06%

CSC1=N/C(=C\c2ccccc2F)C(=O)S1
inactive: growth inhibition [1] -23.1% | growth inhibition [2] -24.4% | viability increase [3] -2.19% | viability [4] 102% | viability [5] 104% | inhibition [6] 0.435% | RAM network inhibition [7] -0.79%

Cc1cc(NC(=O)CSc2nnc(Cc3cccn3C)n2CCc2ccccc2)no1
inactive: growth inhibition [1] 6.44% | growth inhibition [2] 14.2% | viability increase [3] -2.85% | viability [4] 93.2% | viability [5] 89.4% | inhibition [6] 0.955% | RAM network inhibition [7] 7.83%

COC(=O)c1cc(NC2c3ccccc3C(=O)N2c2ccc(Cl)cn2)cc(C(=O)OC)c1 (configuration not stated)
inactive: growth inhibition [1] -20.1% | growth inhibition [2] -16.2% | viability increase [3] 0.19% | viability [4] 71.2% | viability [5] 64.4% | inhibition [6] 1.5% | RAM network inhibition [7] 4.41%

COc1cccc(OCCn2c(C)c(/C=N/n3cnnc3)c3ccccc32)c1
inactive: growth inhibition [1] 4.55% | growth inhibition [2] 1.59% | viability increase [3] -2.88% | viability [4] 99.3% | viability [5] 87% | inhibition [6] 2.11% | RAM network inhibition [7] 7.39%

COCCNc1cc(C)nc2c(-c3ccccc3OC)c(C)nn12
inactive: growth inhibition [1] -1.17% | growth inhibition [2] 4.02% | viability increase [3] -2.38% | viability [4] 97.2% | viability [5] 94.2% | inhibition [6] 1.74% | RAM network inhibition [7] 0.56%

Cc1ccc(S(=O)(=O)Cc2ccc(C(=O)N3CCCC3)o2)cc1
inactive: growth inhibition [1] -4.83% | growth inhibition [2] -13.4% | viability increase [3] -1.75% | viability [4] 99.2% | viability [5] 108% | inhibition [6] 1.19% | RAM network inhibition [7] 4.1%

COc1ccc(C2CC(c3ccccc3C)n3nc(N)nc3N2)cc1 (configuration not stated)
inactive: growth inhibition [1] 1.94% | growth inhibition [2] 17.8% | viability increase [3] 0.56% | viability [4] 96.1% | viability [5] 87.6% | inhibition [6] 2.3% | RAM network inhibition [7] 1.89%

Cc1cc(=O)[nH]c(SCc2cc(Cl)ccc2OC(F)F)n1
inactive: growth inhibition [1] -4.67% | growth inhibition [2] 15.1% | viability increase [3] -1.54% | viability [4] 98.2% | viability [5] 92.1% | inhibition [6] 1.62% | RAM network inhibition [7] 5.32%

COc1cccc(C2c3c(oc4cc(C)c(C)cc4c3=O)C(=O)N2CCCN(C)C)c1 (configuration not stated)
inactive: growth inhibition [1] -8.88% | growth inhibition [2] 0.12% | viability increase [3] -3.94% | viability [4] 93.6% | viability [5] 94.6% | inhibition [6] 0.885% | RAM network inhibition [7] 1.83%

CSc1cccc(NC(=O)CN(c2ccc(C)cc2C)S(C)(=O)=O)c1
inactive: growth inhibition [1] -12.5% | growth inhibition [2] -9.39% | viability increase [3] -1.07% | viability [4] 76.8% | viability [5] 67.8% | inhibition [6] 1.02% | RAM network inhibition [7] 2.43%

COc1cccc(C(=O)NCCn2ccc3ccccc32)c1
inactive: growth inhibition [1] -0.9% | growth inhibition [2] -3.15% | viability increase [3] -1.6% | viability [4] 95.3% | viability [5] 90.6% | inhibition [6] 0.825% | RAM network inhibition [7] 2.48%

CCc1c(C)nc2[nH]nc(-c3ccccc3)n2c1=O
inactive: growth inhibition [1] -20.2% | growth inhibition [2] -10.2% | viability increase [3] 0.32% | viability [4] 96.2% | viability [5] 99.1% | inhibition [6] 1.69% | RAM network inhibition [7] 4.8%
